Test results taken from PMC5524211 (Nuclear medicine and biology, 2017).
pIC50: −log10 of the molar value.

How the values were obtained:
[1] = Chemical Hydrophobicity Index; format: physicochemical; conditions: from HPLC retention time
Summary of the method: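 Reverse-phase HPLC retention times were measured for a set of standards with known CHI to build a standard curve. The CHI of the non-radioactive (19F) test compound was calculated from its retention time on that curve.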

[2] = Plasma protein binding; format: in vitro ADME; conditions: serum
Summary of the method: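 Equilibrium dialysis: 500 μM non-radioactive test compound in serum against PBS, 4 h at 37 °C on an orbital shaker at 100 rpm. Samples from both chambers were protein-precipitated (90/10 acetonitrile/water, 0.1% formic acid) and analysed by HPLC with peak integration. % bound = [1 − (buffer conc./plasma conc.)]×100, reported as mean ± SD.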

[3] = test system: U251 MG cells; assay: In vitro cell uptake; format: cell-based, human
Summary of the method: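 U251 MG cells were plated at 0.5 million/well the day before, PBS-washed twice, then incubated with 18F-labelled test tracer (6 μCi/well) in MEM at 37 °C for 0–240 min. For blocking, a 100-fold excess of unlabelled ATR inhibitor was co-incubated. At each time point, cells were PBS-washed twice and lysed in 1 M NaOH (10 min, 37 °C), and lysate activity was γ-counted.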

[4] = 4 h post injection, healthy athymic nude mice, i.v.
[5] = 1-octanol / 25 mM phosphate buffered saline pH 7.4
[6] = test system: U251 MG xenograft
[7] = biological target: ATR (Homo sapiens, UniProt Q13535); assay: Competitive displacement assay of [18F]-ATRi by Ve-821 in U251 MG cells; format: cell-based
Summary of the method: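 U251 MG cells were grown in MEM with 10% heat-inactivated FBS and penicillin/streptomycin, then seeded at 10^5 cells 24 h before the assay. The 18F-labelled test tracer (final 0.667 nM) was co-incubated with unlabelled competitor (0–1333 nM) for 1 h at 37 °C. Cells were PBS-washed twice, lysed with 1 N NaOH, and bound 18F was γ-counted. Percent bound was run in triplicate and fitted against competitor concentration.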

[8] = test system: ATR; conditions: cited from earlier work
[9] = blocked with 100-fold excess Ve-821 pre-injected 30 min before, 120 min p.i.

ATR (Homo sapiens, UniProt Q13535), sequence (Q13535 whole entry): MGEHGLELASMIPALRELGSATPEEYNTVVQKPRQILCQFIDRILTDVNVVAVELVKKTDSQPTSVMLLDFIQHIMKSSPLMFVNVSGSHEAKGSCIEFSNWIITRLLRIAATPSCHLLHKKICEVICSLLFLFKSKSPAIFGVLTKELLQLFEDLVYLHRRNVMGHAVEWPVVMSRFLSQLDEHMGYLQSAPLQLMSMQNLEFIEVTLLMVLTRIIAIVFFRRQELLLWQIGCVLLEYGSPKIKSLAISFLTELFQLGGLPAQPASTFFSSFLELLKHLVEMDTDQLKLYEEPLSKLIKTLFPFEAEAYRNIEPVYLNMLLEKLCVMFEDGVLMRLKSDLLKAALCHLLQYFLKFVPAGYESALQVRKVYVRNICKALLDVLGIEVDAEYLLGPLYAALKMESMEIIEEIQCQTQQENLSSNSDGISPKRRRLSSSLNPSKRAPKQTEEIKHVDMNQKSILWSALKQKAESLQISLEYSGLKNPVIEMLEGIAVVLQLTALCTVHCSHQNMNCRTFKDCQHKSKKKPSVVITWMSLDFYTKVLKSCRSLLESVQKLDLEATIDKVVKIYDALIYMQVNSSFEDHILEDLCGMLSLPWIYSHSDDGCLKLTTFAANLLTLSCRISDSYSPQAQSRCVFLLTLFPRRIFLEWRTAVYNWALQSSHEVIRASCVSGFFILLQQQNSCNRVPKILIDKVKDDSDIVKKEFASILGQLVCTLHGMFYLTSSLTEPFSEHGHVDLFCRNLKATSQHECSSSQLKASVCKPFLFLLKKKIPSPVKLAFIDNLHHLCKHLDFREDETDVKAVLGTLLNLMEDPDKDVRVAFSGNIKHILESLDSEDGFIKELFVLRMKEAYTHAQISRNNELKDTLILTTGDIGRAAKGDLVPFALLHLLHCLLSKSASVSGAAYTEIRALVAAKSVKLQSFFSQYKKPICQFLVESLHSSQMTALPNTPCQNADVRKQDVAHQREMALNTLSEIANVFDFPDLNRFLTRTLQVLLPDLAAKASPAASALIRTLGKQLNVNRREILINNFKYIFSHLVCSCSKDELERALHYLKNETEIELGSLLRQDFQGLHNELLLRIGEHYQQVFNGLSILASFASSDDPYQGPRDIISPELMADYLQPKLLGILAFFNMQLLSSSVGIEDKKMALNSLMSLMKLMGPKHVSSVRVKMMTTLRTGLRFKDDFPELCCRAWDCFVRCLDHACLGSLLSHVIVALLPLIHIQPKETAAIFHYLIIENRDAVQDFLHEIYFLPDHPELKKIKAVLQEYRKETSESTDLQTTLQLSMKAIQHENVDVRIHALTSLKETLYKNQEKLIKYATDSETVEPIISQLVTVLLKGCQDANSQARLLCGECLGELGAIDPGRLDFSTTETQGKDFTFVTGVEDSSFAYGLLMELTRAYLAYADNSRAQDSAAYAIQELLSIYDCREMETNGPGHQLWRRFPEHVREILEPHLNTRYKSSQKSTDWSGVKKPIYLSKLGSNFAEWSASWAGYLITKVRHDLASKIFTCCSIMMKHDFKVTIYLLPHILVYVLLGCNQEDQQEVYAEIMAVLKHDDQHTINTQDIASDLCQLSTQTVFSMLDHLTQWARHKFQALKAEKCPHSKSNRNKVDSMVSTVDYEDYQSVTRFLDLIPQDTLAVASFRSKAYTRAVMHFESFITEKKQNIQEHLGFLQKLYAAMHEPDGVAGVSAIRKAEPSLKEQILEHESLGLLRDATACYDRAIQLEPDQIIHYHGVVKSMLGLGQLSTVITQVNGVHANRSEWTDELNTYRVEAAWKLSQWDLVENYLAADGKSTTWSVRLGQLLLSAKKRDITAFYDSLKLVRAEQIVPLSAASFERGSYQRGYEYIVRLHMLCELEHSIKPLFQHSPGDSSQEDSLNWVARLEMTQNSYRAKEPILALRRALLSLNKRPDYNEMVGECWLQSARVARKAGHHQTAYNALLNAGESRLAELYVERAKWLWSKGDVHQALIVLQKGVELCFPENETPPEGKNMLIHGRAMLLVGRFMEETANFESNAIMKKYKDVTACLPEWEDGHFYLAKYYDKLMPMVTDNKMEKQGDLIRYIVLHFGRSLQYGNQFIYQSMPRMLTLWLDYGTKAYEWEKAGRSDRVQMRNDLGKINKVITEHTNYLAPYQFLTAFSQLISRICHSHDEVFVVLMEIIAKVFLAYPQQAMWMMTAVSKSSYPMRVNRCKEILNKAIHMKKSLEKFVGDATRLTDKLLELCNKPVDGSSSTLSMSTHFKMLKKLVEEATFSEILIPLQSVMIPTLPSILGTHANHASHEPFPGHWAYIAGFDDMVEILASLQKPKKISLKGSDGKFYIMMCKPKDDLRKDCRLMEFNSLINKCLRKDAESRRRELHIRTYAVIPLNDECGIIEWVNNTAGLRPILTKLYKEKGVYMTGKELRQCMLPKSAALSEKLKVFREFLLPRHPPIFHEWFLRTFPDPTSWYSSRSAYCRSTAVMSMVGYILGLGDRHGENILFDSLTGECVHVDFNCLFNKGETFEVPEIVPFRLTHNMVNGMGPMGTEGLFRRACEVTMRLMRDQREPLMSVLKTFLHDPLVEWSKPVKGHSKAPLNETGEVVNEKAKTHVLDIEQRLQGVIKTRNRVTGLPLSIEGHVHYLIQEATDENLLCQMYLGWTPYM
ATR (Homo sapiens, UniProt Q13535), sequence (Q8WXE1 whole entry partner): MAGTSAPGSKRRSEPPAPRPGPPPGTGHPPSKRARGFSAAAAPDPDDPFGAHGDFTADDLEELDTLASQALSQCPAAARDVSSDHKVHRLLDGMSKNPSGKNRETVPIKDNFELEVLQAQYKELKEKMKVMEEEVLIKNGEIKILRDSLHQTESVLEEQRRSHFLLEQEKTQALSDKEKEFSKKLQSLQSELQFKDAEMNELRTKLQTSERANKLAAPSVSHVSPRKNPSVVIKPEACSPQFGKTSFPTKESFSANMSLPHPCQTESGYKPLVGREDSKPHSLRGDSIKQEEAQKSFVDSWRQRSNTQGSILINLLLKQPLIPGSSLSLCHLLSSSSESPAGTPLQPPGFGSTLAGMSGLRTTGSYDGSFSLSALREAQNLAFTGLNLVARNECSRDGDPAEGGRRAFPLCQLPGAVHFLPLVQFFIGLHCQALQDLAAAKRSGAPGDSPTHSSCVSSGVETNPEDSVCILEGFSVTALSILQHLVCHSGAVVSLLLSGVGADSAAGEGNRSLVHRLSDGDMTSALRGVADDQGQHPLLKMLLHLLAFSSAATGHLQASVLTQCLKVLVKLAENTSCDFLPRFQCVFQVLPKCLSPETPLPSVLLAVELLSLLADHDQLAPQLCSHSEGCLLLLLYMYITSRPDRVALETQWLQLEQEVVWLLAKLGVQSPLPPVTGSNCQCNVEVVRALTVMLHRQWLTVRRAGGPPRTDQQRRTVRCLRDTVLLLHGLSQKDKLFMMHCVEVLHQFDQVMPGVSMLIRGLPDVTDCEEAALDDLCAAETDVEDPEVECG

Q: With `CS(=O)(=O)c1ccc(-c2cnc(N)c(C(=O)Nc3ccc(F)cc3)n2)cc1` [compound 5, 3-amino-N-(4-fluorophenyl)-6-(4-(methylsulfonyl)-phenyl)pyrazine-2-carboxamide] as the molecule, how does the CHI value [1] read?
A: The CHI value was 76.8.

Q: And the fraction unbound at 4 h, 500 μM [2]?
A: The fraction unbound at 4 h, 500 μM was roughly 0.1.

Q: With `CS(=O)(=O)c1ccc(-c2cnc(N)c(C(=O)Nc3ccc([18F])cc3)n2)cc1` [[^18F]-9, 3-amino-N-(4-[^18F]phenyl)-6-(4-(methylsulfonyl)phenyl)pyrazine-2-carboxamide] as the molecule, how does the “cell uptake, blocked” value ([3]; U251 MG cells blocked with Ve-821 (100-fold excess), co-incubated 240 min) read?
A: Its value is 0.16±0.1%.

Q: And the cell uptake ([3]; U251 MG cells, 240 min incubation with [18F]-ATRi only)?
A: The cell uptake was 3.5 ± 0.1%.

Q: And the “ex vivo blood stability (tracer stable)” value [4]?
A: The value was “greater than 97%”.

Q: And the “clearance from bloodstream (fast phase)” value (2-phase decay curve, healthy mice, i.v.)?
A: The value was less than 10 min.

Q: And the weighted blood half-life (single bolus intravenous injection via tail vein, nude mice, two-phase decay fit)?
A: The weighted blood half-life was 6.2 min.

Q: And the LogPO/W [5]?
A: The LogPO/W was 1.6.

Q: What about the tumor-to-brain ratio ([6]; U251 MG xenograft mice) of the same molecule?
A: Its tumor-to-brain ratio is greater than 15.

Q: And the kidney uptake ([6]; biodistribution, 120 min p.i.)?
A: Its kidney uptake is 3.51 ± 0.23 %ID/g.

Q: And the liver uptake ([6]; biodistribution, 120 min p.i.)?
A: Its liver uptake is 3.68± 1.39 %ID/g.

Q: What about the “blood uptake, blocked” value [6, 9] of the same molecule?
A: Its value is 0.84 ± 0.3 %ID/g.

Q: And the “tumor uptake, blocked” value [6, 9]?
A: Its value is 0.46 ± 0.12 %ID/g.

Q: What about the blood uptake ([6]; unblocked, 120 min p.i., i.v.) of the same molecule?
A: Its blood uptake is 1.85 ± 0.47 %ID/g.

Q: With `CS(=O)(=O)c1ccc(-c2cnc(N)c(C(=O)Nc3ccccc3)n2)cc1` [Ve-821] as the molecule, how does the pIC50 [7] read?
A: The pIC50 was 7.42.

Q: What about the pIC50 [8] of the same molecule?
A: The pIC50 was 7.59.
